The values that follow come from paper PMC6737205 (International Journal of Nanomedicine, 2019).

Common to all, as to set-up: species or system mouse
Holding throughout (settings): S180 mice, oral, RGDV-gemcitabine 8.4 μmol/kg/day, gemcitabine 84 μmol/kg/day, every 3 days for 12 days, n=12

Data set [1] in a line: In vivo serum ALT/GPT assay. In short, it runs like this:
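Serum came from male ICR mice bearing subcutaneous S180 tumours (1×10^7 cells, right armpit). Blood was taken 3 hrs after the last oral dose, with saline 10 mL/kg/day as vehicle, and spun at 1000 rpm, 4°C, 10 mins. Serum was incubated with kit matrix at 37°C for 30 mins, then dinitrophenylhydrazine at 37°C for 20 mins, then 0.4 M NaOH. Read at 510 nm; ALT from a standard curve.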

Data set [2] in a line: In vivo serum AST/GOT assay.
A short description of another data set: In vivo serum Cr assay. In short, it runs like this:
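Creatinine was measured with an enzymatic kit on serum from S180 tumour-bearing mice, with blood spun at 1000 rpm, 4°C, 10 mins. Serum plus enzyme solution A was incubated at 37°C for 5 mins and read at 546 nm (A1). After a further 30 mins at 37°C, enzyme solution B was added, incubated 5 mins, and read again at 546 nm (A2). Cr was calculated from the two readings.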

Another data set is described as follows: In vivo serum BUN assay. In short, it runs like this: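 BUN was measured by a kit immunoassay on serum from S180 tumour-bearing mice, with blood spun at 3000 rpm, 4°C, 10 mins. Serum was incubated with anti-BUN antibody and streptavidin-HRP at 37°C for 60 mins, then washed 5 times. Chromogen was added at 37°C for 15 mins in the dark, then stop solution. Read at 450 nm within 15 mins; BUN from a standard curve.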

`Nc1ccn([C@@H]2O[C@H](CO)[C@@H](O)C2(F)F)c(=O)n1` [gemcitabine]: the “serum ALT/GPT compared with NS-treated mice” value in data set [1] is “significantly higher than those of NS-treated mice”. Besides, the “serum AST/GOT compared with NS-treated mice” value in data set [2] is recorded as “significantly higher than those of NS-treated mice”. Further, the “serum Cr compared with NS-treated mice” value in the data set “In vivo serum Cr assay” was “significantly higher than those of NS-treated mice”. Besides, in “In vivo serum BUN assay”, the “serum BUN compared with NS-treated mice” value was “significantly higher than those of NS-treated mice”.
